# Assay results gathered from unrelated publications.
# Lines come from different studies, so protocols differ.
# PDE10A: cAMP and cAMP-inhibited cGMP 3',5'-cyclic phosphodiesterase 10A (PDE10A, Homo sapiens, UniProt Q9Y233)
# SLC6A3: Sodium-dependent dopamine transporter (SLC6A3, Homo sapiens, UniProt Q01959)
SMILES,target,effect on,action,method,cells,concentration,inhibition
c1ccc(-c2cccc(Cc3ncnc4ccccc34)c2)cc1,PDE10A,enzyme activity,inhibitor,FP,,0.1 µM,0%
N#CC[C@@]12C[C@@H]1[C@@H](n1cnc3c(NCCCCCc4ccccc4)nc(C#Cc4ccc(Cl)s4)nc31)[C@H](O)[C@@H]2O,SLC6A3,ligand displacement,,radioligand,,10 µM,7%
COc1cc2ncnc(Cc3cccc(-c4ccccc4)c3)c2cc1OC,PDE10A,enzyme activity,inhibitor,FP,,0.1 µM,63%
N#CC[C@@]12C[C@@H]1[C@@H](n1cnc3c(NCc4cccc(Cl)c4)nc(C#Cc4ccc(Cl)s4)nc31)[C@H](O)[C@@H]2O,SLC6A3,ligand displacement,,radioligand,,10 µM,89%
NC/C(=C\F)COc1cccc(Cn2c(=S)[nH]c(=O)c3[nH]cnc32)c1,"Sodium- and chloride-dependent GABA transporter 1 (Slc6a1, Rattus norvegicus, UniProt P23978)",ligand displacement,,radioligand,,10 µM,< 50%
C#Cc1cc(-c2cc(Nc3nc(N[C@@H](C)c4ccc(F)cn4)ncc3Cl)n[nH]2)ccc1C=O,"Mitogen-activated protein kinase 15 (MAPK15, Homo sapiens, UniProt Q8TD08)",enzyme activity,inhibitor,,,0.2 µM,11.5%
COc1ccc2nccc(Cc3cccc(-c4cnn(C5COC5)c4)c3)c2c1,PDE10A,enzyme activity,inhibitor,FP,,0.1 µM,3%
CCOC(=O)[C@@]12C[C@@H]1[C@@H](n1cnc3c(NCCCCCc4ccccc4)nc(C#Cc4ccccc4)nc31)[C@H](O)[C@@H]2O,SLC6A3,transporter uptake,inhibitor,radiometric,HEK293,10 µM,9%
Cc1cc(O)c(-c2ccc([C@@H](C)CN(C)C)cc2)c2c1[nH]c(=O)c1sccc12,"Serine/threonine-protein kinase D1 (PRKD1, Homo sapiens, UniProt Q15139)",enzyme activity,inhibitor,,,0.1 µM,-0.107%
